Experimental data taken from ChEMBL document CHEMBL1250434, “A novel achiral seco-cyclopropylpyrido[e]indolone (CPyI) analog of CC-1065 and the duocarmycins: synthesis, DNA interactions, in vivo anticancer and anti-parasitic evaluation” (Bioorg Med Chem, 2010).

Experiments:
L1210 [1] = assay: Cytotoxicity against mouse L1210 cells after 3 days by MTT assay; type: functional, cell-based; details: L1210, 72 h
In short: (§1)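 Murine tumour cells under continuous drug exposure for 3 days. Growth inhibition measured by MTT assay. IC50 is the concentration inhibiting growth by 50%.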

[2] = Cytotoxicity against mouse B16F0 cells after 3 days by MTT assay; type: functional, cell-based; details: B16F0, 72 h; in short: as §1
A549 = assay: Cytotoxicity against human A549 cells after 48 hrs by sulforhodamine B assay; type: functional; details: A549, 48 h, read-out: pLC50 (the source's name) (converted)
In short: (§2)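 NCI human cancer cell line panel. Continuous 48 h drug exposure, viability by sulforhodamine B. GI50, TGI and LC50 derived from dose–response curves.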

CCRF-CEM = assay: Cytotoxicity against human CCRF-CEM cells after 48 hrs by sulforhodamine B assay; type: functional; details: read-out: pLC50 (the source's name) (converted); in short: as §2
Nucleic Acid = assay: Binding affinity to pUC18 DNA assessed as DNA alkylating activity after 5 hrs by thermal cleavage assay; type: nucleic-acid assay; details: Escherichia coli
In short: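 PCR probe from the 749–956 region of pUC18. DNA precipitated and lyophilised, then heated at 90 °C for 30 min in sodium citrate buffer (pH 7.2) to cleave at alkylated adenines. Fragments resolved by electrophoresis.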

L1210 [3] = assay: Selectivity ratio of IC50 for mouse L1210 cells to IC50 for mouse B16F0 cells; type: functional
EKVX = assay: Cytotoxicity against human EKVX cells after 48 hrs by sulforhodamine B assay; type: functional; details: read-out: pLC50 (the source's name) (converted); in short: as §2
HOP-62 = assay: Cytotoxicity against human HOP62 cells after 48 hrs by sulforhodamine B assay; type: functional; details: HOP-62, 48 h, read-out: pLC50 (the source's name) (converted); in short: as §2
HOP-92 = assay: Cytotoxicity against human HOP92 cells after 48 hrs by sulforhodamine B assay; type: functional; details: HOP-92, 48 h, read-out: pLC50 (the source's name) (converted); in short: as §2
NCI-H23 = assay: Cytotoxicity against human NCI-H23 cells after 48 hrs by sulforhodamine B assay; type: functional; details: NCI-H23, 48 h, read-out: pLC50 (the source's name) (converted); in short: as §2
NCI-H322M = assay: Cytotoxicity against human NCI-H322M cells after 48 hrs by sulforhodamine B assay; type: functional; details: read-out: pLC50 (the source's name) (converted); in short: as §2
NCI-H460 = assay: Cytotoxicity against human NCI-H460 cells after 48 hrs by sulforhodamine B assay; type: functional; details: NCI-H460, 48 h, read-out: pLC50 (the source's name) (converted); in short: as §2
NCI-H522 = assay: Cytotoxicity against human NCI-H522 cells after 48 hrs by sulforhodamine B assay; type: functional; details: NCI-H522, 48 h, read-out: pLC50 (the source's name) (converted); in short: as §2
COLO 205 = assay: Cytotoxicity against human COLO205 cells after 48 hrs by sulforhodamine B assay; type: functional; details: COLO 205, 48 h, read-out: pLC50 (the source's name) (converted); in short: as §2
HCT-15 = assay: Cytotoxicity against human HCT15 cells after 48 hrs by sulforhodamine B assay; type: functional; details: HCT-15, 48 h, read-out: pLC50 (the source's name) (converted); in short: as §2
HT-29 = assay: Cytotoxicity against human HT-29 cells after 48 hrs by sulforhodamine B assay; type: functional; details: HT-29, 48 h, read-out: pLC50 (the source's name) (converted); in short: as §2
KM12 = assay: Cytotoxicity against human KM12 cells after 48 hrs by sulforhodamine B assay; type: functional; details: KM12, 48 h, read-out: pLC50 (the source's name) (converted); in short: as §2
SW-620 = assay: Cytotoxicity against human SW620 cells after 48 hrs by sulforhodamine B assay; type: functional; details: SW-620, 48 h, read-out: pLC50 (the source's name) (converted); in short: as §2
SF-268 = assay: Cytotoxicity against human SF268 cells after 48 hrs by sulforhodamine B assay; type: functional; details: SF-268, 48 h, read-out: pLC50 (the source's name) (converted); in short: as §2
SF-295 = assay: Cytotoxicity against human SF295 cells after 48 hrs by sulforhodamine B assay; type: functional; details: SF-295, 48 h, read-out: pLC50 (the source's name) (converted); in short: as §2
SF-539 = assay: Cytotoxicity against human SF539 cells after 48 hrs by sulforhodamine B assay; type: functional; details: SF-539, 48 h, read-out: pLC50 (the source's name) (converted); in short: as §2
SNB-19 = assay: Cytotoxicity against human SNB19 cells after 48 hrs by sulforhodamine B assay; type: functional; details: SNB-19, 48 h, read-out: pLC50 (the source's name) (converted); in short: as §2
SNB-75 = assay: Cytotoxicity against human SNB75 cells after 48 hrs by sulforhodamine B assay; type: functional; details: SNB-75, 48 h, read-out: pLC50 (the source's name) (converted); in short: as §2
M14 = assay: Cytotoxicity against human M14 cells after 48 hrs by sulforhodamine B assay; type: functional; details: M14, 48 h, read-out: pLC50 (the source's name) (converted); in short: as §2
SK-MEL-2 = assay: Cytotoxicity against human SK-MEL-2 cells after 48 hrs by sulforhodamine B assay; type: functional; details: SK-MEL-2, 48 h, read-out: pLC50 (the source's name) (converted); in short: as §2
SK-MEL-28 = assay: Cytotoxicity against human SK-MEL-28 cells after 48 hrs by sulforhodamine B assay; type: functional; details: SK-MEL-28, 48 h, read-out: pLC50 (the source's name) (converted); in short: as §2
UACC-62 = assay: Cytotoxicity against human UACC62 cells after 48 hrs by sulforhodamine B assay; type: functional; details: UACC-62, 48 h, read-out: pLC50 (the source's name) (converted); in short: as §2
IGROV-1 = assay: Cytotoxicity against human IGROV1 cells after 48 hrs by sulforhodamine B assay; type: functional; details: IGROV-1, 48 h, read-out: pLC50 (the source's name) (converted); in short: as §2
OVCAR-3 = assay: Cytotoxicity against human OVCAR-3 cells after 48 hrs by sulforhodamine B assay; type: functional; details: OVCAR-3, 48 h, read-out: pLC50 (the source's name) (converted); in short: as §2
OVCAR-4 = assay: Cytotoxicity against human OVCAR4 cells after 48 hrs by sulforhodamine B assay; type: functional; details: OVCAR-4, 48 h, read-out: pLC50 (the source's name) (converted); in short: as §2
OVCAR-8 = assay: Cytotoxicity against human OVCAR8 cells after 48 hrs by sulforhodamine B assay; type: functional; details: OVCAR-8, 48 h, read-out: pLC50 (the source's name) (converted); in short: as §2
SK-OV-3 = assay: Cytotoxicity against human SKOV3 cells after 48 hrs by sulforhodamine B assay; type: functional; details: SK-OV-3, 48 h, read-out: pLC50 (the source's name) (converted); in short: as §2
786-0 = assay: Cytotoxicity against human 786-0 cells after 48 hrs by sulforhodamine B assay; type: functional; details: 786-0, 48 h, read-out: pLC50 (the source's name) (converted); in short: as §2
CAKI-1 = assay: Cytotoxicity against human Caki1 cells after 48 hrs by sulforhodamine B assay; type: functional; details: CAKI-1, 48 h, read-out: pLC50 (the source's name) (converted); in short: as §2
UO-31 = assay: Cytotoxicity against human UO31 cells after 48 hrs by sulforhodamine B assay; type: functional; details: UO-31, 48 h, read-out: pLC50 (the source's name) (converted); in short: as §2
PC-3 = assay: Cytotoxicity against human PC3 cells after 48 hrs by sulforhodamine B assay; type: functional; details: PC-3, 48 h, read-out: pLC50 (the source's name) (converted); in short: as §2
DU-145 = assay: Cytotoxicity against human DU145 cells after 48 hrs by sulforhodamine B assay; type: functional; details: DU-145, 48 h, read-out: pLC50 (the source's name) (converted); in short: as §2
[4] = Cytotoxicity against human Hs 578T cells after 48 hrs by sulforhodamine B assay; type: functional; details: read-out: pLC50 (the source's name) (converted); in short: as §2
BT-549 = assay: Cytotoxicity against human BT549 cells after 48 hrs by sulforhodamine B assay; type: functional; details: BT-549, 48 h, read-out: pLC50 (the source's name) (converted); in short: as §2
T47D = assay: Cytotoxicity against human T47D cells after 48 hrs by sulforhodamine B assay; type: functional; details: read-out: pLC50 (the source's name) (converted); in short: as §2
[5] = Antitumor activity against mouse B16F0 cells xenografted in C57/BL/6J mouse assessed as […] at 10 mg/kg, ip administered on day 1, 5, and 9 measured after 16 days; type: functional; details: route intraperitoneal
In short: (§3)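 Female C57/BL/6J mice, 5–7 weeks old, 8 per group. Given 200,000 cultured B16-F0 cells (PBS-washed, not mouse-passaged) sc in the left flank on day 0. Dosed 10 mg/kg ip in 1:2 PET/5% glucose on days 1, 5 and 9; controls received vehicle. Tumours measured by caliper about every other day. Volume = length × width². Measurements stopped when 50% of the group had died.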

[6] = Antitumor activity against mouse B16F0 cells xenografted in C57/BL/6J mouse assessed as […] at 10 mg/kg, ip administered on day 1, 5, and 9 measured after 21 days; type: functional; details: route intraperitoneal; in short: as §3
Mus musculus [7] = assay: Toxicity in mouse B16F0 cells xenografted C57/BL/6J mouse assessed as reduction of body weight at 10 mg/kg, ip administered on day 1, 5, and 9 measured after 21 days; type: organism-based; parameters: dose 10 mg/kg, route intraperitoneal; details: in vivo, 504 h
In short: (§4)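 Female C57/BL/6J mice, 5–7 weeks old, 8 per group, carrying sc B16-F0 flank tumours implanted day 0. Dosed 10 mg/kg ip in 1:2 PET/5% glucose on days 1, 5 and 9; vehicle-treated controls on the same schedule. Body weights recorded every other day.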

Mus musculus [8] = assay: Systemic toxicity in mouse B16F0 cells xenografted C57/BL/6J mouse assessed as reduction of body weight at 10 mg/kg, ip administered on day 1, 5, and 9 measured after 21 days; type: organism-based; parameters: dose 10 mg/kg, route intraperitoneal; details: in vivo, 504 h; in short: as §4
Leishmania donovani = assay: Antimicrobial activity against promastigotes of Leishmania donovani assessed as inhibition of cell proliferation after 72 hrs by alamar blue assay; type: functional, organism-based
In short: (§5)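 Promastigotes at 5 × 10^4 cells/well in DME-L medium with 10% heat-inactivated FBS, hemin, xanthine and penicillin-streptomycin. Exposed to 0.03 nM to 64 µM compound for 72 h at 26 °C. Alamar blue added, incubated 15 h, dye reduction read by fluorescence ex 530/em 590 nm.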

Trypanosoma brucei = assay: Antimicrobial activity against procyclic form of Trypanosoma brucei 427 assessed as inhibition of cell proliferation after 72 hrs by alamar blue assay; type: functional, organism-based; details: Trypanosoma brucei, 427, 72 h
In short: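 T. brucei 427 procyclic forms grown in SDM 79 medium with 0.03 nM to 64 µM compound for 72 h at 26 °C. Proliferation read by Alamar blue reduction after a further 15 h, fluorescence ex 530/em 590 nm.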

Plasmodium falciparum = assay: Antimicrobial activity against Plasmodium falciparum infected in human erythrocytes assessed as growth inhibition; type: functional, organism-based
In short: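 P. falciparum grown in human erythrocytes at 3–5% hematocrit in complete medium. In vitro growth assay at six concentrations, in triplicate, in three independent experiments.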

Leishmania mexicana = assay: Antimicrobial activity against promastigotes of Leishmania mexicana assessed as inhibition of cell proliferation after 72 hrs by alamar blue assay; type: functional, organism-based; in short: as §5

## COc1cc2cc(C(=O)Nc3cc(O)c4ccccc4c3CCCl)[nH]c2c(OC)c1OC
L1210 [1]
  IC50: 180 nM
[2]
  IC50: 150 nM

## COc1cc2cc(C(=O)Nc3cc(O)c4ncc(C)cc4c3CCCl)[nH]c2c(OC)c1OC
A549
  CC50: > 100000 nM
CCRF-CEM
  CC50: > 100000 nM
Nucleic Acid
  Activity: Dose-dependent effect
L1210 [1]
  IC50: 0.72 nM
[2]
  IC50: 2.3 nM
L1210 [3]
  Ratio: 10
EKVX
  CC50: 3020 nM
HOP-62
  CC50: < 10 nM
HOP-92
  CC50: 28200 nM
NCI-H23
  CC50: < 10 nM
NCI-H322M
  CC50: 123 nM
NCI-H460
  CC50: 81300 nM
NCI-H522
  CC50: > 100000 nM
COLO 205
  CC50: > 100000 nM
HCT-15
  CC50: > 100000 nM
HT-29
  CC50: > 100000 nM
KM12
  CC50: 191 nM
SW-620
  CC50: > 100000 nM
SF-268
  CC50: > 100000 nM
SF-295
  CC50: 20900 nM
SF-539
  CC50: 151 nM
SNB-19
  CC50: 100000 nM
SNB-75
  CC50: 11.5 nM
M14
  CC50: < 10 nM
SK-MEL-2
  CC50: > 100000 nM
SK-MEL-28
  CC50: > 100000 nM
UACC-62
  CC50: < 10 nM
IGROV-1
  CC50: > 100000 nM
OVCAR-3
  CC50: 2630 nM
OVCAR-4
  CC50: 6030 nM
OVCAR-8
  CC50: 275 nM
SK-OV-3
  CC50: > 100000 nM
786-0
  CC50: 135 nM
CAKI-1
  CC50: 1550 nM
UO-31
  CC50: > 100000 nM
PC-3
  CC50: 11500 nM
DU-145
  CC50: 2190 nM
[4]
  CC50: > 100000 nM
BT-549
  CC50: > 100000 nM
T47D
  CC50: > 100000 nM
[5]
  Activity: 1700 mm3
[6]
  Activity: 2000 mm3
Mus musculus [7]
  Activity: Non-toxic
Mus musculus [8]
  Activity: Toxic
Leishmania donovani
  IC50: 340 nM
Trypanosoma brucei
  IC50: 56 nM
Plasmodium falciparum
  IC50: 1.8 nM
Leishmania mexicana
  IC50: 119 nM
